How the values were obtained:
Escherichia coli [1] = assay: Inhibition of FimC/FimH pilus assembly complex formation in Escherichia coli at 10 uM
In short: (§1)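 Competitive ELISA: FimC chaperone coated overnight at 4 °C in PBS pH 7.4, blocked with 3% BSA-PBS 1 h RT. Peptide in DMSO (0.5, 2.5 or 10 nmol; 10, 50, 200 µM) plus FimH (1 pmol, in 3 M urea/MES pH 6.8) 45 min RT. Bound FimH detected with mouse anti-FimH, then alkaline phosphatase anti-mouse IgG, p-nitrophenyl phosphate 1 h dark; A405. DMSO positive control. % inhibition, mean of four replicates.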

Escherichia coli [2] = assay: Inhibition of FimC/FimH pilus assembly complex formation in Escherichia coli at 50 uM; in short: as §1
Escherichia coli [3] = assay: Inhibition of FimC/FimH pilus assembly complex formation in Escherichia coli at 200 uM; in short: as §1

Row | inhibition (Escherichia coli [1]) [%] | inhibition (Escherichia coli [2]) [%] | inhibition (Escherichia coli [3]) [%] | Substance
1 | 2 | 16 | 26 | H-ADFFFHSIS-OH
2 | -5 | -9 | -6 | H-AFSKSDFIS-OH
3 | -3 | -1 | -2 | H-AGGTGTFIS-OH
4 | 3 | 13 | 14 | H-AKGDLLLIS-OH
5 | 12 | 9 | 0 | H-ATSFGHWIS-OH
6 | 0 | 8 | 18 | H-AVLASAWIS-OH
7 | -1 | 14 | 28 | H-DSTITIRGY-OH
8 | -3 | 1 | 3 | H-GGTVHFKGG-OH
9 | 16 | 11 | 3 | H-KDLASTLIS-OH
10 | 4 | 1 | 7 | H-KFGDLASIS-OH
11 | -7 | 9 | 8 | H-KGFQLDLIS-OH
12 | 8 | 22 | 39 | H-KKLKLHFIS-OH
13 | 20 | 17 | 29 | H-KVSFGLFIS-OH
14 | 10 | 25 | 37 | H-LDSTLAFIS-OH
15 | 19 | 29 | 40 | H-LGSAFLFIS-OH
16 | 0 | 7 | 10 | H-LTFDGTWIS-OH

Row | inhibition (Escherichia coli [1]) [%] | inhibition (Escherichia coli [2]) [%] | inhibition (Escherichia coli [3]) [%] | Substance
17 | 1 | 0 | 5 | H-LVGKSHLIS-OH
18 | 10 | 12 | 14 | H-NDLKGLFIS-OH
19 | -1 | 0 | 1 | H-NFFAGHFIS-OH
20 | 2 | -3 | 2 | H-NGFKFTWIS-OH
21 | 10 | 19 | 24 | H-NGLQGASIS-OH
22 | 3 | 19 | 12 | H-NGSDSHFIS-OH
23 | 3 | 8 | 10 | H-NKGTSDWIS-OH
24 | 2 | 11 | 15 | H-NTGALDSIS-OH
25 | 17 | 7 | 4 | H-NTGQFAFIS-OH
26 | 7 | 23 | 40 | H-NTLQLAIIS-OH
27 | 18 | 32 | 50 | H-NTLQLALIS-OH
28 | 18 | 30 | 44 | H-NVSTLHLIS-OH
29 | -8 | 1 | 4 | H-TDGQLLWIS-OH
30 | – | 17 | 3 | H-TGGAGALIS-OH
31 | 19 | 35 | 48 | H-TTFTSLSIS-OH
32 | 3 | 6 | 5 | H-TVLDFDFIS-OH
